Assay results taken from ChEMBL document CHEMBL2429791, “Preparation of asymmetric urea derivatives that target prostate-specific membrane antigen for SPECT imaging” (J Med Chem, 2013).
pKd: −log10 of the molar value.

What was measured:
Nucleic Acid [1] = assay: Ratio of drug level in human LNCAP cells to human PC3 cells xenografted in C.B.-17/Icr […] Jcl mouse at 25.9 MBq, iv after 3 hrs; format: ADME, organism-based; details: in vivo
Kidney = assay: Biodistribution in kidney of C.B.-17/Icr […] Jcl mouse xenografted with human LNCAP and PC3 cells at 25.9 MBq, iv after 3 hrs; format: ADME, organism-based; details: in vivo
Outline: (§1)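 ¹²⁵I-labelled tracer given iv by tail vein to mice (22–24 g) bearing LNCaP (left shoulder) and PC-3 (right shoulder) xenografts of about 5–10 mm, grown from 1–5 × 10⁶ cells in 1:1 Matrigel. n=4 per time point; decapitated at 2 min, 30 min, 1, 3, 6 h. Tissues weighed and counted; uptake as %ID/g, mean ± SD.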

[2] = molecular target: Glutamate carboxypeptidase 2 (Homo sapiens, UniProt Q04609); assay: Binding affinity to PSMA in human LNCaP cells after 1 hr by gamma counting; format: cell-based
Chain of Glutamate carboxypeptidase 2 (Q04609 whole entry): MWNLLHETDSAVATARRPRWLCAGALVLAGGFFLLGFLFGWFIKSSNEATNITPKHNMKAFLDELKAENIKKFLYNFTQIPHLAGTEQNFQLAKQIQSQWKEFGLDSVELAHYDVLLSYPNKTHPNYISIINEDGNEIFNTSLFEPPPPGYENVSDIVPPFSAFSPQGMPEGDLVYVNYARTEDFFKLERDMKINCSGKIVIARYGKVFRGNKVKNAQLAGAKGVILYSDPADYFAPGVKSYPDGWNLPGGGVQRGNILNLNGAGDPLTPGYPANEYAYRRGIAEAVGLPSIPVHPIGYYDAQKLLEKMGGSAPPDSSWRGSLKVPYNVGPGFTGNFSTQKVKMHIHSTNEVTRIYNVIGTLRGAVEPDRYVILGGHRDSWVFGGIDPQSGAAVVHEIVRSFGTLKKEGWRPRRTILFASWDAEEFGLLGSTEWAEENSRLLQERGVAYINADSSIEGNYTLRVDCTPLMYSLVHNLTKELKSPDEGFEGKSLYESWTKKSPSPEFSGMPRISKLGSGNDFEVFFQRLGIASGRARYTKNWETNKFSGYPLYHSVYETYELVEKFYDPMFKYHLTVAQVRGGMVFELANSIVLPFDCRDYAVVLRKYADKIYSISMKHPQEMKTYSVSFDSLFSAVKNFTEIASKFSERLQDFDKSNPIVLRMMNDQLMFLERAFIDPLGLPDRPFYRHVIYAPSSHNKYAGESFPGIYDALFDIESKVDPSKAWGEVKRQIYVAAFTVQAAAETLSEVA
Outline: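 LNCaP cells plated at 4 × 10⁵ cells/well and grown 48 h (37 °C/5% CO₂), then washed with RPMI 1640 containing 0.5% BSA. Saturation binding used ¹²⁵I-labelled ligand (specific activity 81.4 kBq/nmol), 1 h at 37 °C; nonspecific binding measured with 100 µM non-radioactive iodinated compound. Cells washed, lysed in 0.2 N NaOH, gamma-counted; Kd from Scatchard plots.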

Nucleic Acid [3] = assay: Ratio of drug level in human LNCAP cells xenografted in C.B.-17/Icr +/+ Jcl mouse to muscle of C.B.-17/Icr +/+ Jcl mouse xenografted with human LNCAP and PC3 cells at 25.9 MBq, iv after 3 hrs; format: ADME, organism-based; details: in vivo
Outline: (§2)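 Tumor-to-blood and tumor-to-muscle ratios were calculated from %ID/g values in ¹²⁵I-tracer biodistribution in LNCaP/PC-3 xenografted mice. Tail-vein dosing, n=4 per time point, sacrifice at 2 min, 30 min, 1, 3 or 6 h.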

Heart = assay: Biodistribution in heart of C.B.-17/Icr +/+ Jcl mouse xenografted with human LNCAP and PC3 cells at 25.9 MBq, iv after 2 mins; format: ADME, organism-based; details: in vivo; outline: as §1
Intestine = assay: Biodistribution in intestine of C.B.-17/Icr +/+ Jcl mouse xenografted with human LNCAP and PC3 cells at 25.9 MBq, iv after 2 mins; format: ADME, organism-based; details: in vivo; outline: as §1
Thyroid gland = assay: Biodistribution in thyroid of C.B.-17/Icr +/+ Jcl mouse xenografted with human LNCAP and PC3 cells at 25.9 MBq, iv after 2 mins; format: ADME, organism-based; details: in vivo
Outline: (§3)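 Radioiodinated (¹²⁵I) tracer given by tail-vein injection to mice bearing LNCaP (left shoulder) and PC-3 (right shoulder) xenografts, 22–24 g, grown to about 5–10 mm. Groups of n=4 were decapitated at 2 min, 30 min, 1 h, 3 h or 6 h. Tissues were weighed and counted, and uptake was expressed as %ID/g (mean ± SD).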

Nucleic Acid [4] = assay: Ratio of drug level in human LNCAP cells to human PC3 cells xenografted in C.B.-17/Icr […] Jcl mouse at 25.9 MBq, iv after 6 hrs; format: ADME, organism-based; details: in vivo
Spleen = assay: Biodistribution in spleen of C.B.-17/Icr +/+ Jcl mouse xenografted with human LNCAP and PC3 cells at 25.9 MBq, iv after 1 hr; format: ADME, organism-based; details: in vivo; outline: as §3
Blood [5] = assay: Biodistribution in blood of C.B.-17/Icr +/+ Jcl mouse xenografted with human LNCAP and PC3 cells at 25.9 MBq, iv after 2 mins; format: ADME, organism-based; details: in vivo; outline: as §1
[6] = Ratio of drug level in human LNCAP cells xenografted in C.B.-17/Icr +/+ Jcl mouse to blood of C.B.-17/Icr +/+ Jcl mouse xenografted with human LNCAP and PC3 cells at 25.9 MBq, iv after 6 hrs; format: ADME, organism-based; details: LNCAP tumour xenograft relative to blood; outline: as §2
Muscle tissue = assay: Biodistribution in muscle of C.B.-17/Icr +/+ Jcl mouse xenografted with human LNCAP and PC3 cells at 25.9 MBq, iv after 1 hr; format: ADME, organism-based; details: in vivo; outline: as §3
[7] = Ratio of drug level in human PC3 cells xenografted in C.B.-17/Icr +/+ Jcl mouse to blood of C.B.-17/Icr +/+ Jcl mouse xenografted with human LNCAP and PC3 cells at 25.9 MBq, iv after 30 mins; format: ADME, organism-based; details: PC3 tumour xenograft relative to blood
Outline: (§4)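 Mice (22–24 g) carried PC-3 (right shoulder) and LNCaP (left shoulder) tumors, raised by injecting 1–5 × 10⁶ cells in 1:1 PBS/Matrigel and used at about 5–10 mm diameter. [¹²⁵I]-tracer was given via the tail vein, n=4 per time point, and mice were decapitated at 2 min, 30 min, 1, 3 or 6 h. Tissues were weighed and γ-counted as %ID/g. Tumor/blood and tumor/muscle ratios were taken from %ID/g, mean ± SD.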

Lung [8] = assay: Biodistribution in lung of C.B.-17/Icr +/+ Jcl mouse xenografted with human LNCAP and PC3 cells at 25.9 MBq, iv after 1 hr; format: ADME, organism-based; details: in vivo; outline: as §3
Blood [9] = assay: Biodistribution in blood of C.B.-17/Icr +/+ Jcl mouse xenografted with human LNCAP and PC3 cells at 25.9 MBq, iv after 1 hr; format: ADME, organism-based; details: in vivo; outline: as §1
Nucleic Acid [10] = assay: Ratio of drug level in human PC3 cells xenografted in C.B.-17/Icr +/+ Jcl mouse to muscle of C.B.-17/Icr +/+ Jcl mouse xenografted with human LNCAP and PC3 cells at 25.9 MBq, iv after 3 hrs; format: ADME, organism-based; details: in vivo; outline: as §4
Liver = assay: Biodistribution in liver of C.B.-17/Icr […] Jcl mouse xenografted with human LNCAP and PC3 cells at 25.9 MBq, iv after 1 hr; format: ADME, organism-based; details: in vivo; outline: as §1
PC-3 = assay: Biodistribution in PC3 cells in C.B.-17/Icr +/+ Jcl mouse xenografted with human LNCAP and PC3 cells at 25.9 MBq, iv after 2 mins; format: ADME, organism-based; details: in vivo; outline: as §1
Lung [11] = assay: Biodistribution in lung of C.B.-17/Icr +/+ Jcl mouse xenografted with human LNCAP and PC3 cells at 25.9 MBq, iv after 6 hrs; format: ADME, organism-based; details: in vivo; outline: as §3
Lung [12] = assay: Biodistribution in lung of C.B.-17/Icr +/+ Jcl mouse xenografted with human LNCAP and PC3 cells at 25.9 MBq, iv after 2 mins; format: ADME, organism-based; details: in vivo; outline: as §3
Nucleic Acid [13] = assay: Ratio of drug level in human LNCAP cells to human PC3 cells xenografted in C.B.-17/Icr […] Jcl mouse at 25.9 MBq, iv after 1 hr; format: ADME, organism-based; details: in vivo
Nucleic Acid [14] = assay: Ratio of drug level in human PC3 cells xenografted in C.B.-17/Icr +/+ Jcl mouse to muscle of C.B.-17/Icr +/+ Jcl mouse xenografted with human LNCAP and PC3 cells at 25.9 MBq, iv after 2 mins; format: ADME, organism-based; details: in vivo; outline: as §4

Ratio (Nucleic Acid [1]): 33.9
Drug uptake (Kidney): 110 % ID/g
pKd [2]: 8.11
Ratio (Nucleic Acid [3]): 49.4
Drug uptake (Heart): 5.4 % ID/g
Drug uptake (Intestine): 3.6 % ID/g
Drug uptake (Thyroid gland): 0.02 %ID
Ratio (Nucleic Acid [4]): 36.8
Drug uptake (Spleen): 36.5 % ID/g
Drug uptake (Blood [5]): 7.4 % ID/g
Kp at 6 h [6]: 13.3
Drug uptake (Muscle tissue): 0.5 % ID/g
Kp at 0.5 h [7]: 0.7
Drug uptake (Lung [8]): 2.5 % ID/g
Drug uptake (Blood [9]): 1 % ID/g
Ratio (Nucleic Acid [10]): 1.5
Drug uptake (Liver): 13.9 % ID/g
Drug uptake (PC-3): 2.7 % ID/g
Drug uptake (Lung [11]): 0.9 % ID/g
Drug uptake (Lung [12]): 6.8 % ID/g
Ratio (Nucleic Acid [13]): 9.6
Ratio (Nucleic Acid [14]): 1.9
Compound: O=C(O)CC[C@H](NC(=O)N[C@@H](CSC1CC(=O)N(CCCC[C@H](NC(=O)CNC(=O)c2cccc([125I])c2)C(=O)O)C1=O)C(=O)O)C(=O)O (some centres not stated)
